Test results reported in ChEMBL document CHEMBL1667774, “Synthesis and evaluation of a class of new coumarin triazole derivatives as potential antimicrobial agents” (2011).
In brackets after ≈: the same amount, converted by molar mass.

How the values were obtained:
Salmonella typhi = experiment: Antimicrobial activity against Salmonella typhi ATCC 9484 by twofold broth dilution method; format: functional, Salmonella enterica subsp. enterica serovar Typhi; settings: Salmonella enterica
In short: (§1)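 Antibacterial MIC, determined by two-fold serial broth dilution following the NCCLS-recommended method. Clinical antimicrobial drugs were run alongside as positive controls.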

Proteus vulgaris = experiment: Antimicrobial activity against Proteus vulgaris ATCC 6896 by twofold broth dilution method; format: functional
In short: (§2)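 Two-fold broth dilution in 96-well micro-test plates, following NCCLS recommendations. Enoxacin and Chloromycin served as positive controls for bacteria, and Fluconazole for fungi. The read-out is the MIC in µg/mL.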

Candida albicans = experiment: Antifungal activity against Candida albicans ATCC 76615 by twofold broth dilution method; format: functional; in short: as §2
Shigella dysenteriae = experiment: Antimicrobial activity against Shigella dysenteriae ATCC 49550 by twofold broth dilution method; format: functional; in short: as §1
Staphylococcus aureus [1] = experiment: Antimicrobial activity against Staphylococcus aureus ATCC 25923 by twofold broth dilution method; format: functional; in short: as §2
Aspergillus fumigatus = experiment: Antifungal activity against Aspergillus fumigatus ATCC 96918 by twofold broth dilution method; format: functional; in short: as §2
Escherichia coli = experiment: Antimicrobial activity against Escherichia coli ATCC 25922 by twofold broth dilution method; format: functional; in short: as §2
Staphylococcus aureus [2] = experiment: Antimicrobial activity against methicillin-resistant Staphylococcus aureus N 315 by twofold broth dilution method; format: functional; in short: as §1
Micrococcus luteus = experiment: Antimicrobial activity against Micrococcus luteus ATCC 4698 by twofold broth dilution method; format: functional; in short: as §2
Saccharomyces cerevisiae = experiment: Antifungal activity against Saccharomyces cerevisiae ATCC 9763 by twofold broth dilution method; format: functional; in short: as §2
Bacillus subtilis = experiment: Antimicrobial activity against Bacillus subtilis ATCC 6633 by twofold broth dilution method; format: functional; in short: as §2

SMILES | MIC (Salmonella typhi) [µg/mL] | MIC (Proteus vulgaris) [µg/mL] | MIC (Candida albicans) [µg/mL] | MIC (Shigella dysenteriae) [µg/mL] | MIC (Staphylococcus aureus [1]) [µg/mL] | MIC (Aspergillus fumigatus) [µg/mL] | MIC (Escherichia coli) [µg/mL] | MIC (Staphylococcus aureus [2]) [µg/mL] | MIC (Micrococcus luteus) [µg/mL] | MIC (Saccharomyces cerevisiae) [µg/mL] | MIC (Bacillus subtilis) [µg/mL]
Cc1cc(=O)oc2cc(OCc3ccc(Cn4cncn4)cc3)cc(OCc3ccc(Cn4cncn4)cc3)c12.Cl | 16 | 16 | 8 | 16 | 8 | 16 | 8 | 16 | 16 | 16 | 16
Cc1cc(=O)oc2cc(OCc3ccc(CBr)cc3)ccc12 | 512 (≈ 1430 µM) | 512 (≈ 1430 µM) | 256 (≈ 713 µM) | 512 (≈ 1430 µM) | 256 (≈ 713 µM) | 256 (≈ 713 µM) | 512 (≈ 1430 µM) | 512 (≈ 1430 µM) | 256 (≈ 713 µM) | 256 (≈ 713 µM) | 256 (≈ 713 µM)
Cc1cc(=O)oc2cc(OCCCCCCn3cncn3)ccc12 | 32 (≈ 97.7 µM) | 32 (≈ 97.7 µM) | 16 (≈ 48.9 µM) | 32 (≈ 97.7 µM) | 8 (≈ 24.4 µM) | 32 (≈ 97.7 µM) | 32 (≈ 97.7 µM) | 16 (≈ 48.9 µM) | 8 (≈ 24.4 µM) | 32 (≈ 97.7 µM) | 8 (≈ 24.4 µM)
Cc1cc(=O)oc2cc(OCCCCCCn3cncn3)cc(OCCCCCCn3cncn3)c12 | 16 (≈ 32.3 µM) | 8 (≈ 16.2 µM) | 4 (≈ 8.09 µM) | 8 (≈ 16.2 µM) | 8 (≈ 16.2 µM) | 32 (≈ 64.7 µM) | 8 (≈ 16.2 µM) | 16 (≈ 32.3 µM) | 8 (≈ 16.2 µM) | 4 (≈ 8.09 µM) | 4 (≈ 8.09 µM)
Cc1cc(=O)oc2cc(OCCCCCn3cncn3)cc(OCCCCCn3cncn3)c12 | 4 (≈ 8.57 µM) | 4 (≈ 8.57 µM) | 2 (≈ 4.29 µM) | 4 (≈ 8.57 µM) | 2 (≈ 4.29 µM) | 32 (≈ 68.6 µM) | 8 (≈ 17.1 µM) | 8 (≈ 17.1 µM) | 4 (≈ 8.57 µM) | 4 (≈ 8.57 µM) | 4 (≈ 8.57 µM)
Cc1cc(=O)oc2cc(OCCCCCn3cncn3)ccc12 | 16 (≈ 51.1 µM) | 32 (≈ 102 µM) | 8 (≈ 25.5 µM) | 32 (≈ 102 µM) | 4 (≈ 12.8 µM) | 16 (≈ 51.1 µM) | 32 (≈ 102 µM) | 16 (≈ 51.1 µM) | 8 (≈ 25.5 µM) | 16 (≈ 51.1 µM) | 4 (≈ 12.8 µM)
Cc1cc(=O)oc2cc(OCc3ccc(COc4ccc5c(C)cc(=O)oc5c4)cc3)ccc12 | > 512 | > 512 | > 512 | > 512 | > 512 | > 512 | > 512 | > 512 | > 512 | 512 (≈ 1130 µM) | > 512
Cc1cc(=O)oc2cc(OCc3ccc(Cn4cncn4)cc3)cc(OCc3ccc(Cn4cncn4)cc3)c12 | 32 (≈ 59.9 µM) | 32 (≈ 59.9 µM) | 32 (≈ 59.9 µM) | 64 (≈ 120 µM) | 32 (≈ 59.9 µM) | 64 (≈ 120 µM) | 64 (≈ 120 µM) | 64 (≈ 120 µM) | 64 (≈ 120 µM) | 32 (≈ 59.9 µM) | 64 (≈ 120 µM)
Cc1cc(=O)oc2cc(OCc3ccc(Cn4cncn4)cc3)ccc12.Cl | 16 | 16 | 8 | 16 | 8 | 16 | 16 | 16 | 8 | 16 | 8
Cc1cc(=O)oc2cc(OCCCCOc3ccc4c(C)cc(=O)oc4c3)ccc12 | 256 (≈ 630 µM) | 256 (≈ 630 µM) | 512 (≈ 1260 µM) | 512 (≈ 1260 µM) | 128 (≈ 315 µM) | 512 (≈ 1260 µM) | 256 (≈ 630 µM) | 512 (≈ 1260 µM) | 128 (≈ 315 µM) | 256 (≈ 630 µM) | 128 (≈ 315 µM)
Cc1cc(=O)oc2cc(OCCCCBr)cc(OCCCCBr)c12 | 256 (≈ 554 µM) | 256 (≈ 554 µM) | 128 (≈ 277 µM) | 256 (≈ 554 µM) | 256 (≈ 554 µM) | 256 (≈ 554 µM) | 512 (≈ 1110 µM) | 512 (≈ 1110 µM) | 256 (≈ 554 µM) | 256 (≈ 554 µM) | 128 (≈ 277 µM)
Cc1cc(=O)oc2cc(OCCCCCCOc3ccc4c(C)cc(=O)oc4c3)ccc12 | 512 (≈ 1180 µM) | 256 (≈ 589 µM) | 512 (≈ 1180 µM) | 512 (≈ 1180 µM) | 256 (≈ 589 µM) | 512 (≈ 1180 µM) | 256 (≈ 589 µM) | 512 (≈ 1180 µM) | 128 (≈ 295 µM) | 256 (≈ 589 µM) | 128 (≈ 295 µM)
Cc1cc(=O)oc2cc(O)cc(O)c12 [5,7-DIHYDROXY-4-METHYLCOUMARIN] | 256 (≈ 1330 µM) | 128 (≈ 666 µM) | 64 (≈ 333 µM) | 256 (≈ 1330 µM) | 32 (≈ 167 µM) | 256 (≈ 1330 µM) | 128 (≈ 666 µM) | 64 (≈ 333 µM) | 64 (≈ 333 µM) | 256 (≈ 1330 µM) | 64 (≈ 333 µM)
Cc1cc(=O)oc2cc(OCCCCn3cncn3)cc(OCCCCn3cncn3)c12 | 1 (≈ 2.28 µM) | 2 (≈ 4.56 µM) | 1 (≈ 2.28 µM) | 1 (≈ 2.28 µM) | 1 (≈ 2.28 µM) | 4 (≈ 9.12 µM) | 1 (≈ 2.28 µM) | 2 (≈ 4.56 µM) | 1 (≈ 2.28 µM) | 2 (≈ 4.56 µM) | 2 (≈ 4.56 µM)
Cc1cc(=O)oc2cc(OCc3ccc(Cn4cncn4)cc3)ccc12 | 64 (≈ 184 µM) | 64 (≈ 184 µM) | 32 (≈ 92.1 µM) | 64 (≈ 184 µM) | 32 (≈ 92.1 µM) | 64 (≈ 184 µM) | 64 (≈ 184 µM) | 64 (≈ 184 µM) | 32 (≈ 92.1 µM) | 64 (≈ 184 µM) | 32 (≈ 92.1 µM)
Cc1cc(=O)oc2cc(OCCCCCCBr)cc(OCCCCCCBr)c12 | 512 (≈ 988 µM) | 512 (≈ 988 µM) | 128 (≈ 247 µM) | 512 (≈ 988 µM) | 256 (≈ 494 µM) | 128 (≈ 247 µM) | 512 (≈ 988 µM) | 512 (≈ 988 µM) | 128 (≈ 247 µM) | 128 (≈ 247 µM) | 128 (≈ 247 µM)
OC(Cn1cncn1)(Cn1cncn1)c1ccc(F)cc1F [FLUCONAZOLE] | – | – | 1 (≈ 3.27 µM) | – | – | 128 (≈ 418 µM) | – | – | – | 2 (≈ 6.53 µM) | –
Cc1cc(=O)oc2cc(OCCCCCBr)ccc12 | 512 (≈ 1570 µM) | 512 (≈ 1570 µM) | 128 (≈ 394 µM) | 256 (≈ 787 µM) | 128 (≈ 394 µM) | 256 (≈ 787 µM) | 512 (≈ 1570 µM) | 256 (≈ 787 µM) | 256 (≈ 787 µM) | 512 (≈ 1570 µM) | 128 (≈ 394 µM)
CCn1cc(C(=O)O)c(=O)c2cc(F)c(N3CCNCC3)nc21 [ENOXACIN] | 2 (≈ 6.24 µM) | 1 (≈ 3.12 µM) | – | 1 (≈ 3.12 µM) | 1 (≈ 3.12 µM) | – | 1 (≈ 3.12 µM) | 4 (≈ 12.5 µM) | ≤ 1 | – | 1 (≈ 3.12 µM)
Cc1cc(=O)oc2cc(O)ccc12 [HYMECROMONE] | 128 (≈ 727 µM) | 256 (≈ 1450 µM) | 64 (≈ 363 µM) | 512 (≈ 2910 µM) | 32 (≈ 182 µM) | 128 (≈ 727 µM) | 128 (≈ 727 µM) | 64 (≈ 363 µM) | 32 (≈ 182 µM) | 128 (≈ 727 µM) | 32 (≈ 182 µM)
Cc1cc(=O)oc2cc(OCCCCCOc3ccc4c(C)cc(=O)oc4c3)ccc12 | 512 (≈ 1220 µM) | 512 (≈ 1220 µM) | 512 (≈ 1220 µM) | 512 (≈ 1220 µM) | 128 (≈ 304 µM) | 512 (≈ 1220 µM) | 256 (≈ 609 µM) | 256 (≈ 609 µM) | 128 (≈ 304 µM) | 256 (≈ 609 µM) | 256 (≈ 609 µM)
Cc1cc(=O)oc2cc(OCCCCCBr)cc(OCCCCCBr)c12 | 256 (≈ 522 µM) | 256 (≈ 522 µM) | 128 (≈ 261 µM) | 256 (≈ 522 µM) | 128 (≈ 261 µM) | 128 (≈ 261 µM) | 512 (≈ 1040 µM) | 256 (≈ 522 µM) | 128 (≈ 261 µM) | 256 (≈ 522 µM) | 128 (≈ 261 µM)
Cc1cc(=O)oc2cc(OCCCCCCBr)ccc12 | 256 (≈ 755 µM) | 256 (≈ 755 µM) | 256 (≈ 755 µM) | 512 (≈ 1510 µM) | 64 (≈ 189 µM) | 512 (≈ 1510 µM) | 512 (≈ 1510 µM) | 256 (≈ 755 µM) | 64 (≈ 189 µM) | 256 (≈ 755 µM) | 128 (≈ 377 µM)
O=C(N[C@H](CO)[C@H](O)c1ccc([N+](=O)[O-])cc1)C(Cl)Cl [CHLORAMPHENICOL] | 4 (≈ 12.4 µM) | 8 (≈ 24.8 µM) | – | 4 (≈ 12.4 µM) | 4 (≈ 12.4 µM) | – | 8 (≈ 24.8 µM) | 16 (≈ 49.5 µM) | ≤ 4 | – | 8 (≈ 24.8 µM)
Cc1cc(=O)oc2cc(OCCCCn3cncn3)ccc12 | 16 (≈ 53.5 µM) | 16 (≈ 53.5 µM) | 2 (≈ 6.68 µM) | 16 (≈ 53.5 µM) | 2 (≈ 6.68 µM) | 16 (≈ 53.5 µM) | 8 (≈ 26.7 µM) | 8 (≈ 26.7 µM) | 4 (≈ 13.4 µM) | 4 (≈ 13.4 µM) | 2 (≈ 6.68 µM)
Cc1cc(=O)oc2cc(OCCCCBr)ccc12 | 256 (≈ 823 µM) | 256 (≈ 823 µM) | 128 (≈ 411 µM) | 512 (≈ 1650 µM) | 128 (≈ 411 µM) | 512 (≈ 1650 µM) | 256 (≈ 823 µM) | 256 (≈ 823 µM) | 128 (≈ 411 µM) | 256 (≈ 823 µM) | 128 (≈ 411 µM)
Cc1cc(=O)oc2cc(OCCCCn3cncn3)ccc12.Cl | 16 | 8 | 2 | 16 | 2 | 8 | 4 | 8 | 2 | 4 | 2
Cc1cc(=O)oc2cc(OCc3ccc(CBr)cc3)cc(OCc3ccc(CBr)cc3)c12 | 256 (≈ 459 µM) | 512 (≈ 917 µM) | 256 (≈ 459 µM) | 512 (≈ 917 µM) | 256 (≈ 459 µM) | 256 (≈ 459 µM) | 512 (≈ 917 µM) | 512 (≈ 917 µM) | 256 (≈ 459 µM) | 256 (≈ 459 µM) | 128 (≈ 229 µM)
Cc1cc(=O)oc2cc(OCCCCn3cncn3)cc(OCCCCn3cncn3)c12.Cl | 1 | 2 | 1 | 1 | 1 | 2 | 1 | 2 | 1 | 2 | 1
